Publication PMC7012720 (Journal of inorganic biochemistry, 2019)
Several values for one entry are separate records, joined by “and”; a condition that tells them apart may be missing. Equal values may be shown once. Read-outs that look alike come from different tables or passages of the source.

Key:
MCF10A (normal) = conditions: cited from earlier work
[1] = Mole fractions of protonation states calculated from pKa values; format: physicochemical
[2] = standard deviation in parenthesis; cited from earlier work
Log = format: physicochemical; conditions: for Estimated Log(Do/w) of protonation state: best fit of Figures 2–4, error +/− 0.2
Procedure, shortened: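 Modified shake-flask method in the dark, using 0.1 M acetate (pH 4.00–5.25) or 0.1 M phosphate (pH 5.8–8.0) buffer. Octanol and buffer were mutually pre-saturated for 24 h. Test compound (200 μM) in buffer-saturated octanol was stirred 1:1 with octanol-saturated buffer for 24 h at ambient temperature. The filtered aqueous phase was quantified by UV-Vis. logD = log([Ru]org/[Ru]aq), quadruplicate mean. Per-species values were fitted from pKa-based fractions.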

HeLa (cervical cancer) = conditions: cited from earlier work
MDA-MD-231 (breast CSC) = conditions: cited from earlier work
MCF7 (breast cancer) = conditions: cited from earlier work
[3] = read-out: IC50 light, irradiation for one hour with blue light (450 nm)

Proportion of monoprotic species ([1]; pH 6.0 to 6.6): 80–83%
Mole fraction of acidic form (XA) ([1]; pH 7.4): ~0.003
Mole fraction of monoprotic species ([1]; pH 7.4): ~0.42
Estimated Log(Do/w) of protonation state (Log; Acidic Form (XA)): −0.1
Estimated Log(Do/w) of protonation state (Log; Basic Form (XB)): 1.6
Estimated Log(Do/w) of protonation state (Log; Monoprotic Acid): 0.9
Increase of Log(Do/w) from acidic form (XA) to basic form (XB) (Log; orders of magnitude / log units, listed as 1): ~ 1.7 and 1.7
Log(Do/w) (Log; pH 4.00, 0.1M Acetate Buffer): 0.04(3)
Log(Do/w) (Log; pH 5.00, 0.1M Acetate Buffer): 0.11(2)
Log(Do/w) (Log; pH 6.00, 0.1M Phosphate Buffer): 0.57(2)
Log(Do/w) (Log; pH 6.60, 0.1M Phosphate Buffer): 1.10(2)
Log(Do/w) (Log; pH 7.00, 0.1M Phosphate Buffer): 1.18(1)
Log(Do/w) (Log; pH 7.40, 0.1M Phosphate Buffer): 1.36(1)
Log(Do/w) (Log; pH 8.00, 0.1M Phosphate Buffer): 1.39(2)
Substance: [(bipy)2Ru(6,6’-dhbp)]^2+ [Compound 1A]
PI (phototoxicity index, IC50 dark / IC50 light) (MCF10A (normal)): >2.4
IC50 (MCF10A (normal); read-out: IC50 dark, dark): > 500 µM
IC50 (MCF10A (normal); [3]): 210 µM
pKa1 [2]: 5.26
pKa2 [2]: 7.27
pKa avg [2]: 6.3
PI (phototoxicity index, IC50 dark / IC50 light) (HeLa (cervical cancer)): 0.73
IC50 (HeLa (cervical cancer); read-out: IC50 dark, dark): 148 µM
IC50 (HeLa (cervical cancer); [3]): 202 µM
PI (phototoxicity index, IC50 dark / IC50 light) (MDA-MD-231 (breast CSC); MDA-MD-231): 3.5
IC50 (MDA-MD-231 (breast CSC); read-out: IC50 dark, MDA-MD-231, dark): 1010 µM
IC50 (MDA-MD-231 (breast CSC); read-out: IC50 light, MDA-MD-231, irradiation for one hour with blue light (450 nm)): 290 µM
PI (phototoxicity index, IC50 dark / IC50 light) (MCF7 (breast cancer); MCF7): ~1
IC50 (MCF7 (breast cancer); read-out: IC50 dark, MCF7, dark): > 500 µM
IC50 (MCF7 (breast cancer); read-out: IC50 light, MCF7, irradiation for one hour with blue light (450 nm)): > 500 µM
